Reference: ChEMBL document CHEMBL5649170, “Sustained microglial depletion with CSF1R inhibitor impairs parenchymal plaque development in an Alzheimer's disease model” (Nat Commun, 2019)

Tests used:
[1] = biological target: Casein kinase I isoform gamma-3 (Homo sapiens, UniProt Q9Y6M4); test: Inhibition of CSNK1G3 (unknown origin)
[2] = biological target: Inhibitor of nuclear factor kappa-B kinase subunit epsilon (Homo sapiens, UniProt Q14164); test: Inhibition of IKBKE (unknown origin)
[3] = biological target: Mitogen-activated protein kinase 13 (Homo sapiens, UniProt O15264); test: Inhibition of MAPK13 (unknown origin)
Chain of Mitogen-activated protein kinase 13 (O15264 whole entry): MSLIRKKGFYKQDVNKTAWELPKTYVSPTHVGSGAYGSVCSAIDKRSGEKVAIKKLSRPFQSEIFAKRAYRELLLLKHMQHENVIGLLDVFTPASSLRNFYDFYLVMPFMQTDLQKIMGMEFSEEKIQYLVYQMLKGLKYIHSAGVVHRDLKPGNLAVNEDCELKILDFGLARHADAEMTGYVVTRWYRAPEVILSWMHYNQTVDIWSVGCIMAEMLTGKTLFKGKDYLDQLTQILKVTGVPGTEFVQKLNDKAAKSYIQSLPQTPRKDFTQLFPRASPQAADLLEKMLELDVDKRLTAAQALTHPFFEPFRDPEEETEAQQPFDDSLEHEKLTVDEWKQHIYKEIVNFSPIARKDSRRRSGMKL

[4] = biological target: Phosphatidylinositol 3-kinase catalytic subunit type 3 (Homo sapiens, UniProt Q8NEB9); test: Inhibition of PIK3C3 (unknown origin)
Chain of Phosphatidylinositol 3-kinase catalytic subunit type 3 (Q8NEB9 whole entry): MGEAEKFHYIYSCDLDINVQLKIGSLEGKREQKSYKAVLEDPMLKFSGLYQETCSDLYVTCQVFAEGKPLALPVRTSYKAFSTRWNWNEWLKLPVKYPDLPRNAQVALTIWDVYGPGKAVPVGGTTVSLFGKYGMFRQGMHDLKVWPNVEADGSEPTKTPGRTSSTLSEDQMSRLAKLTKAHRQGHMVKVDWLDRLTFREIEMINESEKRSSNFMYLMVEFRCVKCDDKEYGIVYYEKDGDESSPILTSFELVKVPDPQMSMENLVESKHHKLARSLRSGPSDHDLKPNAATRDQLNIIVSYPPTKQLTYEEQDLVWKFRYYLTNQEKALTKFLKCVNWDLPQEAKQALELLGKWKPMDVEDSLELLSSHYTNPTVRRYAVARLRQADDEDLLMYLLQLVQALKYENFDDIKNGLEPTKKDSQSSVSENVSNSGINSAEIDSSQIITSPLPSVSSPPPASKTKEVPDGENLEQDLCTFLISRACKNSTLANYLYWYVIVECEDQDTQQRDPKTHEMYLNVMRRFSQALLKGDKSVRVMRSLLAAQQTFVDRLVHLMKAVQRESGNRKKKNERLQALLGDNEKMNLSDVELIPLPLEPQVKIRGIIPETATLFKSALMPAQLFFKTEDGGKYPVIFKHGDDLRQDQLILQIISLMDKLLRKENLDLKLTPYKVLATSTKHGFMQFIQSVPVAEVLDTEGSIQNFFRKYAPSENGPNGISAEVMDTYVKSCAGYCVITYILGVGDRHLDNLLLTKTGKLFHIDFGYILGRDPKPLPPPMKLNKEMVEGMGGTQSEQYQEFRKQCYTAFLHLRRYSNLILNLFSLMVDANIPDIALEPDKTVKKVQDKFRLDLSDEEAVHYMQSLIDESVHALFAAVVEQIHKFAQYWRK

Angiopoietin-1 receptor = Angiopoietin-1 receptor (Homo sapiens, UniProt Q02763); test: Inhibition of TEK (unknown origin)
Chain of Angiopoietin-1 receptor (Q02763 whole entry): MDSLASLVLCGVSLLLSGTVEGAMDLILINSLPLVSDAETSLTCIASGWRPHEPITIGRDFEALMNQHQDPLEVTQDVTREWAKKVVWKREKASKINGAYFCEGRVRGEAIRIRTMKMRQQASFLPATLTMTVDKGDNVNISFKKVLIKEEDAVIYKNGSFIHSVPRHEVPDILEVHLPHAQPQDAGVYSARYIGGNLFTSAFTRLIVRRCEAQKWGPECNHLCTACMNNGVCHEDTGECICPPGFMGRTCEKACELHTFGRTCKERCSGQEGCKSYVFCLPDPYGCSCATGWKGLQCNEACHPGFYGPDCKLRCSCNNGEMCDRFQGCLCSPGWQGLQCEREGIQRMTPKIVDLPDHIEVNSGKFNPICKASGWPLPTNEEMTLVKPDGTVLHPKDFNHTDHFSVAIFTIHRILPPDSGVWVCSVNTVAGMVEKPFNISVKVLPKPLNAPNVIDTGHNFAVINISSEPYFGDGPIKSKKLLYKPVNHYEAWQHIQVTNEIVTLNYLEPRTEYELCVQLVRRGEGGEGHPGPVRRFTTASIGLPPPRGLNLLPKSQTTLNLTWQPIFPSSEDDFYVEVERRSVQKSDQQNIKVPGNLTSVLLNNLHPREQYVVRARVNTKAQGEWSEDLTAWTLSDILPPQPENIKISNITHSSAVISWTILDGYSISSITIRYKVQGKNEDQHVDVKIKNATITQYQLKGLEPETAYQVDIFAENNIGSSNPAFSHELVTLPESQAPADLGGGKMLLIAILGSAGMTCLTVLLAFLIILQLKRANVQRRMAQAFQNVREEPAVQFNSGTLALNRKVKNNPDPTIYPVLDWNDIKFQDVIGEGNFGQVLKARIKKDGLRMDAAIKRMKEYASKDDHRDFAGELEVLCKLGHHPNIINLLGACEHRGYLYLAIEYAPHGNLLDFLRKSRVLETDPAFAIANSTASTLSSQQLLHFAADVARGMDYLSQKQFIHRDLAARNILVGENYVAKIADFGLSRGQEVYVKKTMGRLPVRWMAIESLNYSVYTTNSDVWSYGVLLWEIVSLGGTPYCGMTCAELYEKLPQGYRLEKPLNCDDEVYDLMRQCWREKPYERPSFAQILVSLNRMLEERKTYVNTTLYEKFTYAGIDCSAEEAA

Mus musculus [5] = test: Effect on circulating leukocytes in wildtype mouse assessed as percentage of CD45+/PI- cells expressing CD8 at 1200 ppm administered as rodent chow for 10 to 24 weeks (reference value: 5.56 to 11.8 %); format: functional; conditions: route po, time 10-24 weeks
Mus musculus [6] = test: Antialzheimer activity in 5XFAD mouse assessed as number of Iba positive cells per FOV in retro spinal cortex at 1200 ppm administered as rodent chow starting from 1.5 months and measured after 7 months (reference value: 473 to 792); format: functional; conditions: route po, time 5.5 months, 4015 h
Mus musculus [7] = test: Antialzheimer activity in 5XFAD mouse assessed as time spent in center zone at 1200 ppm administered as rodent chow for 10 to 24 weeks by Open field test (reference value: 14.9 to 130.9 sec); format: functional; conditions: route po, time 10-24 weeks
[8] = biological target: T1, Macrophage colony-stimulating factor 1 receptor (Mus musculus) (UniProt P09581); test: In vivo inhibition of CSF1R in wildtype mouse assessed as number of GFAP positive cell per FOV in […] cortex at 1200 ppm administered as rodent chow for 10 to 24 weeks by immunolabelling based confocal microscopic analysis (reference value: 17 to 92); format: functional; conditions: route po, time 10-24 weeks
T1 sequence (whole entry): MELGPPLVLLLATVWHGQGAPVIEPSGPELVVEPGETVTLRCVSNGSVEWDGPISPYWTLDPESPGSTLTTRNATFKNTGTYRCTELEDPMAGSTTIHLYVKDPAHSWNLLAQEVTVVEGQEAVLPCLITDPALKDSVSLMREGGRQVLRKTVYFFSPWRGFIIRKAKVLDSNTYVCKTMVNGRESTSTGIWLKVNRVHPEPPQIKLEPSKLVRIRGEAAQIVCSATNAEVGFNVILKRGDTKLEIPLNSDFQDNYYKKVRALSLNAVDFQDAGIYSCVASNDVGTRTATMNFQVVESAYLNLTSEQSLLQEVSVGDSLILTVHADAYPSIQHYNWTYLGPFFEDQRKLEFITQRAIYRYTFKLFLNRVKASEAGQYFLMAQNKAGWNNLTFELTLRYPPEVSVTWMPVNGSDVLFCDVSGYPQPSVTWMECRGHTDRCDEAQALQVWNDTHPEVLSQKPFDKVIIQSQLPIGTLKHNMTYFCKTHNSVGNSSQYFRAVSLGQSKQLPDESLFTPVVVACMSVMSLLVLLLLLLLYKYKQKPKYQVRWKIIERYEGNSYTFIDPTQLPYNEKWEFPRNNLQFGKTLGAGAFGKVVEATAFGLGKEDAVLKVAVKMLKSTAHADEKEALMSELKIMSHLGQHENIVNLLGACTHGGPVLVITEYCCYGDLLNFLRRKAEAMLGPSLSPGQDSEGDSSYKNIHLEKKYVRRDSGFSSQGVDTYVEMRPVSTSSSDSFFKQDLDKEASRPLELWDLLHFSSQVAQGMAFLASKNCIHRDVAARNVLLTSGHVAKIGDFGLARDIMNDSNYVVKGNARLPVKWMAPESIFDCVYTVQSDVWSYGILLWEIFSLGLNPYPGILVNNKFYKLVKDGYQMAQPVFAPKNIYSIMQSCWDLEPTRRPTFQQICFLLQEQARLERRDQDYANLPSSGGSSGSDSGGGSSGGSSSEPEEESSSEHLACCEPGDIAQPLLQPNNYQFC

Mus musculus [9] = test: Effect on APP processing pathway in wildtype mouse assessed as PEN2 protein signal intensity in cortex at 1200 ppm administered as rodent starting from 1.5 months and measured after 7 months (reference value: 47.716 to 128.950 %); format: functional; conditions: route po, time 5.5 months, 4015 h
Mus musculus [10] = test: Effect on APP processing pathway in 5XFAD mouse assessed as PEN2 protein signal intensity in cortex at 1200 ppm administered as rodent starting from 1.5 months and measured after 7 months (reference value: 13.636 to 217.511 %); format: functional; conditions: route po, time 5.5 months, 4015 h
[11] = Effect on Siglech gene expression in 5XFAD mouse thalamus at 1200 ppm administered as rodent chow starting from 1.5 months and measured after 7 months by RNA-Seq analysis (reference value: 4.466 to 6.336 RPKM); format: functional; conditions: route po, time 5.5 months, 4015 h
[12] = Effect on Spi1 gene expression in wild type mouse hippocampus at 1200 ppm administered as rodent chow starting from 1.5 months and measured after 7 months by RNA-Seq analysis (reference value: 1.111 to 1.682 RPKM); format: functional; conditions: route po, time 5.5 months, 4015 h
[13] = Effect on ccl6 gene expression in 5XFAD mouse hippocampus at 1200 ppm administered as rodent chow starting from 1.5 months and measured after 7 months by RNA-Seq analysis (reference value: 5.688 to 8.240 RPKM); format: functional; conditions: route po, time 5.5 months, 4015 h
[14] = Effect on Clec7a gene expression in wild type mouse cortex at 1200 ppm administered as rodent chow starting from 1.5 months and measured after 7 months by RNA-Seq analysis (reference value: 0 to 0.413 RPKM); format: functional; conditions: route po, time 5.5 months, 4015 h
Summary of the method: (§1)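 WT and 5xFAD mice were treated with 1200 ppm PLX5622 chow or control chow from 1.5 to 7 months of age. Brains were microdissected into cortex, hippocampus and thalamus, and RNA was extracted from tissue powder. Whole-transcriptome RNA-Seq libraries were sequenced, with n = 4 per group per region (48 samples).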

[15] = Effect on Clec7a gene expression in wild type mouse hippocampus at 1200 ppm administered as rodent chow starting from 1.5 months and measured after 7 months by RNA-Seq analysis (reference value: 0.034 to 0.503 RPKM); format: functional; conditions: route po, time 5.5 months, 4015 h; summary of the method: as §1
[16] = Prevention of Gls gene downregulation in 5XFAD mouse hippocampus assessed as percent change in Reads Per kilo base per Million mapped reads at 1200 ppm administered as rodent chow starting from 1.5 months and measured after 7 months by RNA-Seq analysis (reference value: 58.522 to 73.849 %); format: functional; conditions: route po, time 5.5 months, 4015 h
Mus musculus [17] = test: Antialzheimer activity in 5XFAD mouse assessed as microglial numbers by measuring number of Iba positive cells per FOV in somatosensory cortex at 75 ppm administered as rodent chow starting from 1.5 months and measured after 5 months by immunolabeling based confocal microscopic analysis (reference value: 281 to 613); format: functional; conditions: route po, time 3.5 months, 2555 h
Summary of the method: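 5xFAD mice fed PLX3397 at 75 ppm in AIN-76A chow from 1.5 to 5 months of age; retrosplenial and somatosensory cortex sections stained with Thio-S and immunolabeled for IBA1; confocal imaging, IBA1+ cells and plaques quantified per region; two-tailed independent t-test, n = 4–5 per group, mean ± SEM.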

Chain of Inhibitor of nuclear factor kappa-B kinase subunit epsilon (Q14164 whole entry): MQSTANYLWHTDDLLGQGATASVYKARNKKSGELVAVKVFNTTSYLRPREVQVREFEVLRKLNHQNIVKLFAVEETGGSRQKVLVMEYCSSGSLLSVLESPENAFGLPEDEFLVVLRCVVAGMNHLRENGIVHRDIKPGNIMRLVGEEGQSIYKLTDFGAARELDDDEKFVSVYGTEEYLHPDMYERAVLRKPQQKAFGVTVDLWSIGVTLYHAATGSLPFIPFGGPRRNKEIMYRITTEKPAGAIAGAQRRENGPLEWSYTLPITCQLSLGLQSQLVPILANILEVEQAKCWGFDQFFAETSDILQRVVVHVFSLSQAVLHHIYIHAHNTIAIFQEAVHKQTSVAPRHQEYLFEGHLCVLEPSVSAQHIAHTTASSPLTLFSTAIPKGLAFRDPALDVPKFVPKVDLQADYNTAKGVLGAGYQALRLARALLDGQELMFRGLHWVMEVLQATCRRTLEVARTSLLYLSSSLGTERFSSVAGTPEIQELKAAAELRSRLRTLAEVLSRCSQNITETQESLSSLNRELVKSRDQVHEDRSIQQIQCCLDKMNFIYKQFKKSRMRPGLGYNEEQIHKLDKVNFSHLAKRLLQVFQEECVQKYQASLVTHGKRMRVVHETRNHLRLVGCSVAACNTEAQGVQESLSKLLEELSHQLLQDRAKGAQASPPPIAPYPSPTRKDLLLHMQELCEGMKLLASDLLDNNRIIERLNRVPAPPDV
Chain of Casein kinase I isoform gamma-3 (Q9Y6M4 whole entry, canonical isoform): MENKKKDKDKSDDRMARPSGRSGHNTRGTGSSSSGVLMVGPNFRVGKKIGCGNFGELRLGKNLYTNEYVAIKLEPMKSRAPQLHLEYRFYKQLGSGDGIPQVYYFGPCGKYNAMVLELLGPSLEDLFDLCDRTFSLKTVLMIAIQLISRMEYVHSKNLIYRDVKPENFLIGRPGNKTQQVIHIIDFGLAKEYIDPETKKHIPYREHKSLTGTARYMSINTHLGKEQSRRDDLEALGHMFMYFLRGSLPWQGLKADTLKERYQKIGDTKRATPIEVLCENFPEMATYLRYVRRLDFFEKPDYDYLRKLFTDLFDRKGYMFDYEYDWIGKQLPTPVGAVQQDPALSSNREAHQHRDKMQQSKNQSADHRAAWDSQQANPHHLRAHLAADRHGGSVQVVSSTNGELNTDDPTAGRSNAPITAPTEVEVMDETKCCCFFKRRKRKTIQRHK

SMILES | IC50 [1] [nM] | IC50 [2] [nM] | IC50 [3] [nM] | IC50 [4] [nM] | IC50 (Angiopoietin-1 receptor) [nM] | Activity (Mus musculus [5]) [%] | Activity (Mus musculus [6]) | Time (Mus musculus [7]) [s] | Activity [8] | Activity (Mus musculus [9]) [%] | Activity (Mus musculus [10]) [%] | Activity [11] [RPKM] | Activity [12] [RPKM] | Activity [13] [RPKM] | Activity [14] [RPKM] | Activity [15] [RPKM] | Activity [16] [%] | Activity (Mus musculus [17])
COc1ncc(F)cc1CNc1ccc(Cc2c[nH]c3ncc(C)cc23)c(F)n1 [PLX-5622] | > 1000 | > 1000 | > 1000 | > 1000 | > 1000 | 6.35 | 2 | 32.4 | 7 | 9.039 | 7.565 | 0 | 0.055 | 0.488 | 0 | 0.04 | 77.958 | 
FC(F)(F)c1ccc(CNc2ccc(Cc3c[nH]c4ncc(Cl)cc34)cn2)cn1 [PEXIDARTINIB] |  |  |  |  |  |  |  |  |  |  |  |  |  |  |  |  |  | 345
